According to ChEMBL document CHEMBL4364345, “Synthesis and evaluation of 1,3,4-oxadiazole derivatives for development as broad-spectrum antibiotics” (Bioorg Med Chem, 2019):
Values after ≈ are worked out from the molar mass of the structure shown. Active and inactive are the calls of the source.

Key:
Escherichia coli [1] = test: Antimicrobial activity against Escherichia coli ATCC 25922 at 50 ug/disk incubated for 20 +/- 4 hrs by agar disk diffusion method; assay type: functional; details: read-out: DIZ
Method in brief: (§1)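 Agar disk diffusion on Mueller-Hinton agar swab-seeded from a 0.5 McFarland inoculum (about 10^8 CFU/ml). Cellulose discs got 50 μg compound (10 μl of 5 g/L in DMSO); a 10 μL DMSO disc was the control. Incubated aerobically at 35 ± 2 °C for 20 ± 4 h, then growth-inhibition diameters measured.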

Proteus vulgaris = test: Antimicrobial activity against Proteus vulgaris clinical isolate at 50 ug/disk incubated for 20 +/- 4 hrs by agar disk diffusion method; assay type: functional; details: read-out: DIZ; method in brief: as §1
Listeria monocytogenes [2] = test: Antimicrobial activity against Listeria monocytogenes clinical isolate by broth microdilution method; assay type: functional
Method in brief: (§2)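 MICs were set by broth microdilution following EUCAST guidelines, from three independent experiments reported as values or ranges. MICs were measured only where disk-diffusion inhibition diameters were 9 mm or more.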

Enterococcus faecalis [3] = test: Antimicrobial activity against Enterococcus faecalis ATCC 29212 at 50 ug/disk incubated for 20 +/- 4 hrs by agar disk diffusion method; assay type: functional; details: read-out: DIZ; method in brief: as §1
Bacillus subtilis = test: Antimicrobial activity against Bacillus subtilis clinical isolate at 50 ug/disk incubated for 20 +/- 4 hrs by agar disk diffusion method; assay type: functional; details: read-out: DIZ; method in brief: as §1
Enterococcus faecium [4] = test: Antimicrobial activity against Enterococcus faecium HM1070 at 50 ug/disk incubated for 20 +/- 4 hrs by agar disk diffusion method; assay type: functional; details: read-out: DIZ; method in brief: as §1
Pseudomonas aeruginosa = test: Antimicrobial activity against Pseudomonas aeruginosa clinical isolate at 50 ug/disk incubated for 20 +/- 4 hrs by agar disk diffusion method; assay type: functional; details: read-out: DIZ; method in brief: as §1
MCF7 = test: Cytotoxicity against human MCF7 cells assessed as decrease in cell viability in MTT assay; assay type: cell-based
Method in brief: (§3)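 Cell viability was measured by MTT on a robotic screening platform. Residual viability was expressed as a percentage of the mean viable cells in DMSO-treated controls. Under 25-30% viability was considered cytotoxic, and IC50 values were derived.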

Staphylococcus aureus = test: Antimicrobial activity against Staphylococcus aureus ATCC 29213 at 50 ug/disk incubated for 20 +/- 4 hrs by agar disk diffusion method; assay type: functional; details: read-out: DIZ; method in brief: as §1
PC-3 = test: Cytotoxicity against human PC3 cells assessed as decrease in cell viability in MTT assay; assay type: cell-based; method in brief: as §3
Listeria monocytogenes [5] = test: Antimicrobial activity against Listeria monocytogenes clinical isolate at 50 ug/disk incubated for 20 +/- 4 hrs by agar disk diffusion method; assay type: functional; details: read-out: DIZ
Method in brief: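 Disk diffusion on MH agar with 5% horse blood, seeded by swab from a 0.5 McFarland suspension. Discs held 50 μg compound from a 5 g/L DMSO solution, with a DMSO-only control disc. Aerobic incubation at 35 ± 2 °C for 20 ± 4 h; inhibition zone diameter read.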

Streptococcus pyogenes = test: Antimicrobial activity against Streptococcus pyogenes clinical isolate by broth microdilution method; assay type: functional; method in brief: as §2
Klebsiella pneumoniae = test: Antimicrobial activity against Klebsiella pneumoniae clinical isolate at 50 ug/disk incubated for 20 +/- 4 hrs by agar disk diffusion method; assay type: functional; details: read-out: DIZ; method in brief: as §1
Escherichia coli [6] = test: Antimicrobial activity against clpP-TolC deficient Escherichia coli BW25113 by agar disk diffusion method; assay type: functional
Escherichia coli [7] = test: Antimicrobial activity against TolC deficient Escherichia coli BW25113 by agar disk diffusion method; assay type: functional
[8] = Cytotoxicity against human NHFB cells assessed as decrease in cell viability in MTT assay; assay type: cell-based; method in brief: as §3
Escherichia coli [9] = test: Antimicrobial activity against ssrA-TolC deficient Escherichia coli BW25113 by agar disk diffusion method; assay type: functional
Clostridium perfringens = test: Antimicrobial activity against Clostridium perfringens clinical isolate at 50 ug/disk incubated for 20 +/- 4 hrs by agar disk diffusion method; assay type: functional; details: read-out: DIZ
Method in brief: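 Agar disk diffusion on MH agar with 5% horse blood (MHF), surface-seeded by swab from a 0.5 McFarland inoculum (about 10^8 CFU/ml). Cellulose discs received 10 μl of a 5 g/L DMSO solution (50 μg). A DMSO-only disc served as control. Anaerobic incubation at 35 ± 2 °C for 20 ± 4 h; growth-inhibition diameter measured in mm.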

[10] = system: Mycobacteroides abscessus; test: Antimicrobial activity against Mycobacterium abscessus clinical isolate at 50 ug/disk incubated for 4 days by agar disk diffusion method; assay type: functional; details: 96 h, read-out: DIZ
Method in brief: (§4)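 On MH agar with 5% horse blood, a 0.5 McFarland inoculum was swabbed and discs with 50 μg compound (from 5 g/L in DMSO) were laid down, alongside a DMSO control disc. Incubation was humid and aerobic at 35 ± 2 °C for 4 days, then growth-inhibition diameters were measured.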

Caco-2 = test: Cytotoxicity against human Caco2 cells assessed as decrease in cell viability in MTT assay; assay type: cell-based; method in brief: as §3
Bacteroides fragilis [11] = test: Antimicrobial activity against Bacteroides fragilis ATCC 25285 by broth microdilution method; assay type: functional; method in brief: as §2
Bacteroides fragilis [12] = test: Antimicrobial activity against Bacteroides fragilis ATCC 25285 at 50 ug/disk incubated for 20 +/- 4 hrs by agar disk diffusion method; assay type: functional; details: read-out: DIZ
Method in brief: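 Anaerobic disk diffusion: MH agar + 5% horse blood seeded from a 0.5 McFarland swab, with discs of 50 μg compound (10 μl of 5 g/L DMSO solution) and a DMSO control disc. Kept at 35 ± 2 °C under anaerobic conditions for 20 ± 4 h; inhibition diameters recorded.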

[13] = system: Mycobacteroides abscessus; test: Antimicrobial activity against Mycobacterium abscessus clinical isolate by broth microdilution method; assay type: functional; method in brief: as §2
[14] = system: Mycolicibacterium fortuitum; test: Antimicrobial activity against Mycobacterium fortuitum clinical isolate at 50 ug/disk incubated for 4 days by agar disk diffusion method; assay type: functional; details: 96 h, read-out: DIZ; method in brief: as §4
MDA-MB-231 = test: Cytotoxicity against human MDA-MB-231 cells assessed as decrease in cell viability in MTT assay; assay type: cell-based; method in brief: as §3
Acinetobacter baumannii = test: Antimicrobial activity against Acinetobacter baumannii clinical isolate at 50 ug/disk incubated for 20 +/- 4 hrs by agar disk diffusion method; assay type: functional; details: read-out: DIZ; method in brief: as §1
Proteus mirabilis = test: Antimicrobial activity against Proteus mirabilis clinical isolate at 50 ug/disk incubated for 20 +/- 4 hrs by agar disk diffusion method; assay type: functional; details: read-out: DIZ; method in brief: as §1
Enterococcus faecium [15] = test: Synergistic antimicrobial activity against Enterococcus faecium AUS0004 assessed as DIZ at 50 ug/disk incubated for 20 +/- 4 hrs in presence of imipenem by agar disk diffusion method (reference value: 6 millimeter); assay type: functional; details: read-out: DIZ
Enterococcus faecium [16] = test: Synergistic antimicrobial activity against Enterococcus faecium AUS0004 assessed as DIZ at 50 ug/disk incubated for 20 +/- 4 hrs in presence of gentamicin by agar disk diffusion method (reference value: 17 millimeter); assay type: functional; details: read-out: DIZ
Listeria monocytogenes [17] = test: Synergistic antimicrobial activity against Listeria monocytogenes clinical isolate assessed as DIZ at 50 ug/disk incubated for 20 +/- 4 hrs in presence of ofloxacin by agar disk diffusion method (reference value: 19 millimeter); assay type: functional; details: read-out: DIZ
Enterococcus faecalis [18] = test: Synergistic antimicrobial activity against Enterococcus faecalis ATCC 29212 assessed as DIZ at 50 ug/disk incubated for 20 +/- 4 hrs in presence of erythromycin by agar disk diffusion method (reference value: 20 millimeter); assay type: functional; details: read-out: DIZ
Enterococcus faecium [19] = test: Synergistic antimicrobial activity against Enterococcus faecium AUS0004 assessed as DIZ at 50 ug/disk incubated for 20 +/- 4 hrs in presence of streptomycin by agar disk diffusion method (reference value: 22 millimeter); assay type: functional; details: read-out: DIZ
Enterococcus faecalis [20] = test: Synergistic antimicrobial activity against Enterococcus faecalis ATCC 29212 assessed as DIZ at 50 ug/disk incubated for 20 +/- 4 hrs in presence of gentamicin by agar disk diffusion method (reference value: 13 millimeter); assay type: functional; details: read-out: DIZ

SMILES | zone of inhibition at 50 µg/disc (Escherichia coli [1]) | zone of inhibition at 50 µg/disc (Proteus vulgaris) | MIC (Listeria monocytogenes [2]) | zone of inhibition at 50 µg/disc (Enterococcus faecalis [3]) | zone of inhibition at 50 µg/disc (Bacillus subtilis) | zone of inhibition at 50 µg/disc (Enterococcus faecium [4]) | zone of inhibition at 50 µg/disc (Pseudomonas aeruginosa) | IC50 (MCF7) | zone of inhibition at 50 µg/disc (Staphylococcus aureus) | IC50 (PC-3) | zone of inhibition at 50 µg/disc (Listeria monocytogenes [5]) | MIC (Streptococcus pyogenes) | zone of inhibition at 50 µg/disc (Klebsiella pneumoniae) | diameter of the inhibition zone (DIZ) (Escherichia coli [6]) | diameter of the inhibition zone (DIZ) (Escherichia coli [7]) | IC50 [8] | diameter of the inhibition zone (DIZ) (Escherichia coli [9]) | zone of inhibition at 50 µg/disc (Clostridium perfringens) | zone of inhibition at 50 µg/disc [10] | IC50 (Caco-2) | further results
O=C(Nc1nnc(-c2ccc(F)cc2)o1)c1ccc(Cl)cc1 | 6 mm | 6 mm | 4 mg/L (≈ 12.6 µM) | 6 mm | 12 mm | 8 mm | 6 mm | 22 µM | 12 mm | 21 µM | 13 mm | 32 to 64 mg/L (≈ 101 to 201 µM) | 6 mm | 14.3 mm | 13 mm | > 25 µM | 13 mm | 6 mm | 6 mm | 14 µM | MIC (Bacteroides fragilis [11]): 2 to 4 mg/L (≈ 6.3 to 12.6 µM); zone of inhibition at 50 µg/disc (Bacteroides fragilis [12]): 6 mm; MIC [13]: 64 mg/L (≈ 201 µM); zone of inhibition at 50 µg/disc [14]: 9 mm; IC50 (MDA-MB-231): 25 µM; zone of inhibition at 50 µg/disc (Acinetobacter baumannii): 6 mm; zone of inhibition at 50 µg/disc (Proteus mirabilis): 6 mm
O=C(Nc1ncc(-c2ccc(F)cc2)o1)c1ccc(Cl)cc1 | 8 mm | 10 mm | 32 to 64 mg/L (≈ 101 to 202 µM) | 11 mm | 15 mm | 13 mm | 6 mm | 4 µM | 16 mm | 2 µM | 17 mm | 32 to 64 mg/L (≈ 101 to 202 µM) | 6 mm | 13.3 mm | 11.33 mm | > 25 µM | 13 mm | 6 mm | 7 mm | 3 µM | zone of inhibition at 50 µg/disc (Enterococcus faecium [15]): 13 mm; zone of inhibition at 50 µg/disc (Enterococcus faecium [16]): 18 mm; zone of inhibition at 50 µg/disc (Listeria monocytogenes [17]): 15 mm; zone of inhibition at 50 µg/disc (Enterococcus faecalis [18]): 20 mm; zone of inhibition at 50 µg/disc (Enterococcus faecium [19]): 21 mm; zone of inhibition at 50 µg/disc (Enterococcus faecalis [20]): 16 mm; MIC (Bacteroides fragilis [11]): inactive; zone of inhibition at 50 µg/disc (Bacteroides fragilis [12]): 8 mm; MIC [13]: inactive; zone of inhibition at 50 µg/disc [14]: 12 mm; IC50 (MDA-MB-231): 5 µM; zone of inhibition at 50 µg/disc (Acinetobacter baumannii): 6 mm; zone of inhibition at 50 µg/disc (Proteus mirabilis): 6 mm
O=C(Nc1nnc(-c2ccc(C(F)(F)F)cc2)o1)c1ccc(Cl)nc1 | 6 mm | 8 mm | 8 mg/L (≈ 21.7 µM) | 23 mm | 24 mm | 24 mm | 6 mm | > 25 µM | 22 mm | > 25 µM | 31 mm | 32 mg/L (≈ 86.8 µM) | 6 mm | 27 mm | 23.6 mm | > 25 µM | 27 mm | 13 mm | 14 mm | > 25 µM | zone of inhibition at 50 µg/disc (Enterococcus faecium [15]): 24 mm; zone of inhibition at 50 µg/disc (Enterococcus faecium [16]): 25 mm; zone of inhibition at 50 µg/disc (Listeria monocytogenes [17]): 30 mm; zone of inhibition at 50 µg/disc (Enterococcus faecalis [18]): 23 mm; zone of inhibition at 50 µg/disc (Enterococcus faecium [19]): 26 mm; zone of inhibition at 50 µg/disc (Enterococcus faecalis [20]): 23 mm; MIC (Bacteroides fragilis [11]): 2 mg/L (≈ 5.42 µM); zone of inhibition at 50 µg/disc (Bacteroides fragilis [12]): 16 mm; MIC [13]: 16 to 32 mg/L (≈ 43.4 to 86.8 µM); zone of inhibition at 50 µg/disc [14]: 19 mm; IC50 (MDA-MB-231): > 25 µM; zone of inhibition at 50 µg/disc (Acinetobacter baumannii): 6 mm; zone of inhibition at 50 µg/disc (Proteus mirabilis): 6 mm
O=C(Nc1nnc(-c2ccc(C(F)(F)F)cc2)o1)c1cccc(Cl)c1 | 6 mm | 6 mm | 8 mg/L (≈ 21.8 µM) | 20 mm | 24 mm | 23 mm | 6 mm | 15 µM | 24 mm | 17 µM | 28 mm | 4 to 32 mg/L (≈ 10.9 to 87 µM) | 6 mm | 22.3 mm | 21.3 mm | > 25 µM | 22.3 mm | 11 mm | 9 mm | 11 µM | zone of inhibition at 50 µg/disc (Enterococcus faecium [15]): 24 mm; zone of inhibition at 50 µg/disc (Enterococcus faecium [16]): 25 mm; zone of inhibition at 50 µg/disc (Listeria monocytogenes [17]): 29 mm; zone of inhibition at 50 µg/disc (Enterococcus faecalis [18]): 24 mm; zone of inhibition at 50 µg/disc (Enterococcus faecium [19]): 26 mm; zone of inhibition at 50 µg/disc (Enterococcus faecalis [20]): 23 mm; MIC (Bacteroides fragilis [11]): 1 to 2 mg/L (≈ 2.72 to 5.44 µM); zone of inhibition at 50 µg/disc (Bacteroides fragilis [12]): 11 mm; MIC [13]: 32 to 64 mg/L (≈ 87 to 174 µM); zone of inhibition at 50 µg/disc [14]: 23 mm; IC50 (MDA-MB-231): 23 µM; zone of inhibition at 50 µg/disc (Acinetobacter baumannii): 6 mm; zone of inhibition at 50 µg/disc (Proteus mirabilis): 6 mm
